Data set [1] is described as follows: Drug level in ICR mouse lung at 20 mg/kg administered intratracheally after 15 mins. Further details: dose 20 mg/kg, route endotracheal. As to conditions: inhaled or intranasal, read-out: Drug uptake. The data set is classed as ADME, organism-based. In outline: (§1)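 Male ICR mice (4-6 weeks) under isoflurane given the enantiomer in sterile saline (1 ml/kg) intratracheally by micropipette. Whole lungs taken at indicated times, homogenised in sterile PBS with 50 U/ml heparin, centrifuged; 300 µl aliquot ultrafiltered and filtrate analysed by chiral HPLC (Chiralpak IA; water with 0.1 M KPF6/acetonitrile 30:70, 1.0 mL/min). Level expressed as µg/lung; mean ± SEM, n = 3.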

Data set [2] has as its system Mus musculus. The experiment in a line: Antiinflammatory activity against ICR mouse assessed as inhibition of porcine pancreatic elastase-induced increase in MCP-1 level at 7.5 to 38 ug/kg administered intratracheally 1 hr prior to porcine pancreatic elastase challenge measured after 6 hrs by ELISA. Type of data set: functional, organism-based. In a few lines: (§2)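 Male ICR mice, 4-6 weeks old, under isoflurane anaesthesia, given each enantiomer or racemate intratracheally in sterile saline (1 ml/kg) by micropipette; 1 h later PPE (20 U/kg) or saline vehicle given the same way. BALF collected 6 h after PPE; TNF-α, MIP-2, MCP-1 and KC measured by ELISA. Mean ± SEM; Tukey's test.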
For orientation: In an ELISA, binding on a coated surface is turned into a signal by an enzyme label.

Data set [3] has as its system Mus musculus. Briefly: Bronchodilatory activity in ICR mouse assessed as supression of methacholine-induced increase in airway resistance at 38 ug/kg administered intratracheally 1 hr prior to methacholine challenge. The data set is classed as functional, organism-based. In outline:
(§3)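 Male ICR mice (4-6 weeks) given compound intratracheally in saline (1 ml/kg). 1 h later, anaesthetised with chloral hydrate (500 mg/kg), tracheotomised, and ventilated at 150 breaths/min, tidal volume 8.7 ml/kg, PEEP 2-3 cmH₂O. Challenged with nebulised methacholine (5 mg/ml), five 20 s exposures 40 s apart. Airway resistance measured after each challenge by snapshot technique. Mean ± SEM.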

Data set [4] concerns Mus musculus. Briefly: Antiinflammatory activity against ICR mouse assessed as inhibition of porcine pancreatic elastase-induced increase in leucocyte count in BALF at 7.5 to 38 ug/kg administered intratracheally 1 hr prior to porcine pancreatic elastase challenge measured after 6 hrs. Type of data set: functional, organism-based. In a few lines:
(§4)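 Male ICR mice (4-6 weeks), isoflurane-anaesthetised, dosed intratracheally in sterile saline (1 ml/kg) 1 h before intratracheal PPE (20 U/kg) or vehicle. BALF taken 6 h after PPE; total cells counted by hemocytometer, cytospin slides stained with Diff-Quik to get neutrophil fraction of total cells. Mean ± SEM; Tukey's test.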

Data set [5] in a line: Drug level in ICR mouse lung at 20 mg/kg administered intratracheally after 30 mins. Type of data set: ADME, organism-based. As to conditions: inhaled or intranasal, read-out: Drug uptake. More on the design: dose 20 mg/kg, route endotracheal. In a few lines:
as §1

Data set [6] relates to Mus musculus. The experiment in a line: Increase in heart rate in ICR mouse at 940 to 4700 ug/kg administered intratracheally measure immediately post dosing relative to control. The data set is classed as ADME, organism-based. As to conditions: in vivo, inhaled_or_intranasal. In outline: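 Male ICR mice (4-6 weeks) given compound intratracheally in sterile saline (1 ml/kg) under isoflurane; anaesthetised with chloral hydrate (500 mg/kg), pulse-oximeter sensor attached to thigh after 20 min. Heart rate (beats per minute) recorded immediately after dosing; percentage change from baseline to peak calculated. Mean ± SEM; Tukey's test.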

Data set [7] has as its system Mus musculus. The experiment in a line: Suppression of fecal pellet output in ICR mouse at 4.7 mg/kg administered intratracheally 1 hr prior to restraint stress measured for 1 hr relative to control. As to conditions: in vivo, inhaled_or_intranasal. Further details: dose 4.7 mg/kg, route endotracheal. The data set is classed as organism-based, Feces. In a few lines:
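Male ICR mice (4-6 weeks) dosed intratracheally in sterile saline (1 ml/kg) under isoflurane; vehicle controls received saline alone. One hour later each mouse was restrained individually in a 50 ml tube for 1 h, and fecal pellets excreted during restraint were counted. Mean ± SEM; Tukey's test.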

The test system of data set [8] is Lung. The experiment in a line: Drug level in ICR mouse lung treated intratracheally with 20 mg/kg (R)-Mepenzolate after 5 to 30 mins. As to conditions: in vivo, inhaled_or_intranasal. The data set is classed as ADME, organism-based. More on the design: dose 20 mg/kg, route endotracheal. In a few lines: as §1
The test system of data set [9] is Mus musculus. The experiment in a line: Antiinflammatory activity against ICR mouse assessed as inhibition of porcine pancreatic elastase-induced increase in MIP-2 level at 7.5 to 38 ug/kg administered intratracheally 1 hr prior to porcine pancreatic elastase challenge measured after 6 hrs by ELISA. The data set is classed as functional, organism-based. In outline:
as §2

Data set [10] has as its system Mus musculus. Briefly: Antiinflammatory activity against ICR mouse assessed as inhibition of porcine pancreatic elastase-induced increase in neutrophil count in BALF at 7.5 to 38 ug/kg administered intratracheally 1 hr prior to porcine pancreatic elastase challenge measured after 6 hrs. The data set is classed as functional, organism-based. In outline:
as §4

Data set [11] is described as follows: Drug level in ICR mouse lung at 20 mg/kg administered intratracheally after 5 mins. Type of data set: ADME, organism-based. Further details: dose 20 mg/kg, route endotracheal. As to conditions: inhaled or intranasal, read-out: Drug uptake. In a few lines: as §1
Data set [12] deals with Mus musculus. The experiment in a line: Antiinflammatory activity against ICR mouse assessed as inhibition of porcine pancreatic elastase-induced increase in TNF-alpha level at 7.5 to 38 ug/kg administered intratracheally 1 hr prior to porcine pancreatic elastase challenge measured after 6 hrs by ELISA. Type of data set: functional, organism-based. In outline:
as §2

For data set [13], the system named is Mus musculus. Briefly: Antiinflammatory activity against ICR mouse assessed as inhibition of porcine pancreatic elastase-induced increase in KC level at 7.5 to 38 ug/kg administered intratracheally 1 hr prior to porcine pancreatic elastase challenge measured after 6 hrs by ELISA. Type of data set: functional, organism-based. In outline:
as §2

Data set [14] relates to Mus musculus. Briefly: Bronchodilatory activity in ICR mouse assessed as supression of methacholine-induced increase in airway resistance at 3.8 ug/kg administered intratracheally 1 hr prior to methacholine challenge. Type of data set: functional, organism-based. In outline:
as §3

Data set [15] relates to Lung. Briefly: Drug level in ICR mouse lung treated intratracheally with 20 mg/kg (S)-Mepenzolate after 5 to 30 mins. The data set is classed as ADME, organism-based. Further details: dose 20 mg/kg, route endotracheal. As to conditions: in vivo, inhaled_or_intranasal. In outline: as §1

The structures appear in SMILES notation. Calls of active or inactive are those of the source. The calls are words filed in the database; no cut-off is given here.

In the case of `C[N+]1(C)CCC[C@H](OC(=O)C(O)(c2ccccc2)c2ccccc2)C1.[Br-]`, in data set [1], the concentration at 0.25 h was 7600 ng/mL. The outcome in the data set on Mus musculus [2], with Mus musculus [3], in the data set with Mus musculus [4], with Mus musculus [9], with Mus musculus [10] and in the data set on Mus musculus [12] was Active. The result in the data set with Mus musculus [13] was Active. In data set [5], the concentration at 0.5 h was determined as 6200 ng/mL. In addition, the Activity result with Mus musculus [6] was “Toxic”; in the data set with Mus musculus [7], “Non-toxic”. Further, the Drug metabolism entry in the data set with Lung [8] was “metabolite_notdetected”. Also, the concentration at 5 min in [11] came to 36400 ng/mL. Further, the outcome with Mus musculus [14] was inactive.

Take `C[N+]1(C)CCC[C@@H](OC(=O)C(O)(c2ccccc2)c2ccccc2)C1.[Br-]`: the concentration at 0.25 h in data set [1] is 6300 ng/mL. For the same compound, the result with Mus musculus [2], in the data set with Mus musculus [3], with Mus musculus [4], with Mus musculus [9], in the data set with Mus musculus [10] and with Mus musculus [12] was Active. For the same compound, the outcome with Mus musculus [13] and in the data set on Mus musculus [14] was Active. In data set [5], the concentration at 0.5 h was determined as 5100 ng/mL. In addition, the Activity result in the data set with Mus musculus [6] and in the data set with Mus musculus [7] was “Toxic” throughout. Further, in data set [11], the concentration at 5 min was 44500 ng/mL. The Drug metabolism result with Lung [15] is recorded as “metabolite_notdetected”.

As for `C[N+]1(C)CCCC(OC(=O)C(O)(c2ccccc2)c2ccccc2)C1.[Br-]` (racemic) [MEPENZOLATE BROMIDE], the result with Mus musculus [2], in the data set on Mus musculus [3], in the data set on Mus musculus [4], in the data set with Mus musculus [9], with Mus musculus [10] and in the data set on Mus musculus [12] was Active. The outcome with Mus musculus [13] and in the data set on Mus musculus [14] was Active. Also, the Activity result in the data set on Mus musculus [6] and in the data set on Mus musculus [7] was “Toxic” each time.

The record behind these values is ChEMBL document CHEMBL3286356, “Synthesis and biological comparison of enantiomers of mepenzolate bromide, a muscarinic receptor antagonist with bronchodilatory and anti-inflammatory activities” (Bioorg Med Chem, 2014).
